Test results taken from ChEMBL document CHEMBL4304827, “Design, synthesis and evaluation of structurally diverse chrysin-chromene-spirooxindole hybrids as anticancer agents” (Bioorg Med Chem, 2019).

Experiments:
A549 [1] = assay: Induction of apoptosis in human A549 cells assessed as necrotic cells at 50 uM incubated for 24 hrs by annexin V FITC and PI staining based flow cytometry (reference value: 2.43%); type: functional
A549 [2] = assay: Induction of ROS production in human A549 cells incubated for 24 hrs by DCFH-DA staining based fluorescence microscopy; type: functional, cell-based
Procedure, shortened: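 A549 cells were plated at 3 × 10^5/well and cultured 12 h, then treated with various concentrations for 24 h. They were washed in serum-free medium and loaded with DCFH-DA (10 μM) for 20 min at 37 °C in the dark. DCF fluorescence was imaged by fluorescence microscopy.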

A549 [3] = assay: Induction of apoptosis in human A549 cells assessed as upregulation of p21 protein expression incubated for 24 hrs by Western blot analysis; type: functional, cell-based
Procedure, shortened: (§1)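 A549 cells were treated with various concentrations for 24 h and lysed in RIPA buffer with 1 mM PMSF. Protein (20 μg) was resolved on 8-12% SDS-PAGE and transferred to PVDF. Membranes were blocked in 5% milk and probed with primary antibodies overnight at 4 °C, then with anti-rabbit secondary. Bands were quantified by densitometry. Mean ± SD, ≥3 experiments.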

A549 [4] = assay: Induction of apoptosis in human A549 cells assessed as increase in caspase 3 activity incubated for 24 hrs by colorimetry; type: functional, cell-based
Procedure, shortened: (§2)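 A549 cells were plated at 3 × 10^5/well and cultured 12 h, then treated with various concentrations for 24 h. Cells were lysed on ice for 60 min. Lysate containing 200 μg protein was incubated with caspase-3, -8 or -9 colorimetric substrate at 37 °C for 4 h in the dark, and A405 was read. Activation = (treated − blank)/(control − blank). Mean ± SD, ≥3 experiments.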

A549 [5] = assay: Induction of apoptosis in human A549 cells assessed as increase in caspase 8 activity incubated for 24 hrs by colorimetry; type: functional, cell-based; procedure, shortened: as §2
A549 [6] = assay: Induction of apoptosis in human A549 cells assessed as necrotic cells at 25 uM incubated for 24 hrs by annexin V FITC and PI staining based flow cytometry (reference value: 2.43%); type: functional
A549 [7] = assay: Induction of apoptosis in human A549 cells assessed as upregulation of p53 protein expression at 10 uM by Western blot analysis; type: functional, cell-based; conditions: TDE = time-dependent effect
Procedure, shortened: (§3)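 A549 cells were exposed to 10 μM for different times and lysed in RIPA buffer with 1 mM PMSF. Protein (20 μg) was separated on 8-12% SDS-PAGE and transferred to PVDF. Membranes were blocked in 5% milk and incubated with primary antibodies overnight at 4 °C, then with anti-rabbit secondary. Bands were quantified by densitometry. Mean ± SD, ≥3 experiments.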

A549 [8] = assay: Induction of apoptosis in human A549 cells assessed as necrotic cells at 5 uM incubated for 24 hrs by annexin V FITC and PI staining based flow cytometry (reference value: 2.43%); type: functional
A549 [9] = assay: Induction of apoptosis in human A549 cells assessed as increase in caspase 9 activity incubated for 24 hrs by colorimetry; type: functional, cell-based; procedure, shortened: as §2
A549 [10] = assay: Inhibition of colony formation in human A549 cells cultured in plate assessed as decrease in size and number of colonies formed incubated for 10 days by crystal violet staining based fluorescence microscopy; type: functional, cell-based
Procedure, shortened: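 Log-phase A549 cells were seeded at 1 × 10^3/well and cultured 24 h. Medium containing various concentrations was added and cells were grown 10 days. Colonies were fixed in 4% paraformaldehyde for 30 min, stained with 0.1% crystal violet and imaged by microscopy. Colony percentage was calculated relative to control colonies. Mean ± SD, ≥3 experiments.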

A549 [11] = assay: Induction of apoptosis in human A549 cells assessed as downregulation of Akt protein expression incubated for 24 hrs by Western blot analysis; type: functional, cell-based; procedure, shortened: as §1
A549 [12] = assay: Antimigratory activity in human A549 cells assessed as reduction in wound healing incubated for 36 hrs by wound healing assay; type: functional, cell-based
Procedure, shortened: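 Confluent A549 monolayers, seeded at 1 × 10^5 cells/well, were scratched with a pipette tip. Medium was replaced with medium containing various concentrations and cells were incubated 36 h. Migration area was measured by microscopy and expressed as a percentage of control (control = 100%). Mean ± SD, ≥3 independent experiments.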

A549 [13] = assay: Induction of apoptosis in human A549 cells assessed as upregulation of Bax protein expression incubated for 24 hrs by Western blot analysis; type: functional, cell-based; procedure, shortened: as §1
A549 [14] = assay: Induction of apoptosis in human A549 cells assessed as upregulation of p21 protein expression at 10 uM by Western blot analysis; type: functional, cell-based; conditions: TDE = time-dependent effect; procedure, shortened: as §3
A549 [15] = assay: Induction of apoptosis in human A549 cells assessed as early apoptotic cells at 5 uM incubated for 24 hrs by annexin V FITC and PI staining based flow cytometry (reference value: 0.53%); type: functional
A549 [16] = assay: Induction of apoptosis in human A549 cells assessed as upregulation of Cyt c protein expression incubated for 24 hrs by Western blot analysis; type: functional, cell-based; procedure, shortened: as §1
A549 [17] = assay: Induction of apoptosis in human A549 cells assessed as late apoptotic cells at 25 uM incubated for 24 hrs by annexin V FITC and PI staining based flow cytometry (reference value: 1.32%); type: functional
A549 [18] = assay: Induction of apoptosis in human A549 cells assessed as viable cells at 5 uM incubated for 24 hrs by annexin V FITC and PI staining based flow cytometry (reference value: 95.7%); type: functional; conditions: A549, 24 h, read-out: Activity
A549 [19] = assay: Induction of apoptosis in human A549 cells assessed as viable cells at 25 uM incubated for 24 hrs by annexin V FITC and PI staining based flow cytometry (reference value: 95.7%); type: functional; conditions: A549, 24 h, read-out: Activity
A549 [20] = assay: Induction of apoptosis in human A549 cells assessed as upregulation of Cyt c protein expression at 10 uM by Western blot analysis; type: functional, cell-based; conditions: TDE = time-dependent effect; procedure, shortened: as §3
A549 [21] = assay: Induction of apoptosis in human A549 cells assessed as downregulation of Akt protein expression at 10 uM by Western blot analysis; type: functional, cell-based; conditions: TDE = time-dependent effect; procedure, shortened: as §3
A549 [22] = assay: Induction of apoptosis in human A549 cells assessed as increase in caspase 3 activity at 100 uM incubated for 24 hrs by colorimetry relative to control; type: functional; procedure, shortened: as §2
A549 [23] = assay: Induction of apoptosis in human A549 cells assessed as upregulation of p53 protein expression incubated for 24 hrs by Western blot analysis; type: functional, cell-based; procedure, shortened: as §1
A549 [24] = assay: Antimigratory activity in human A549 cells assessed as reduction in cell invasion incubated for 36 hrs by matrigel transwell migration assay; type: functional, cell-based
Procedure, shortened: (§4)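 Cells were suspended at 1 × 10^4/mL in RPMI-1640 with 1% FBS and seeded in the upper chamber. For the invasion assay the upper chamber was coated with Matrigel. The lower chamber held medium with 10% FBS. Compound was given at various concentrations for 36 h. Membranes were methanol-fixed and stained with 0.1% crystal violet. Cells on the lower side were counted relative to control (100%). Mean ± SD, ≥3 experiments.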

A549 [25] = assay: Induction of apoptosis in human A549 cells assessed as downregulation of 5-Lox protein expression at 10 uM by Western blot analysis; type: functional, cell-based; conditions: TDE = time-dependent effect; procedure, shortened: as §3
A549 [26] = assay: Antimigratory activity in human A549 cells assessed as reduction in cell migration incubated for 36 hrs by transwell migration assay; type: functional, cell-based; procedure, shortened: as §4
A549 [27] = assay: Induction of apoptosis in human A549 cells assessed as downregulation of MDM2 protein expression at 10 uM by Western blot analysis; type: functional, cell-based; conditions: TDE = time-dependent effect; procedure, shortened: as §3
A549 [28] = assay: Induction of apoptosis in human A549 cells assessed as late apoptotic cells at 5 uM incubated for 24 hrs by annexin V FITC and PI staining based flow cytometry (reference value: 1.32%); type: functional

How did the Activity (A549 [1]) turn out when `CN1C(=O)C2(C(C#N)=C(N)Oc3cc4oc(-c5ccccc5)cc(=O)c4c(O)c32)c2cc(Br)ccc21` (stereo not drawn) was run?
Its Activity is 6.11%.

And the Activity (A549 [2])?
Its Activity is “Dose-dependent effect”.

And the Activity (A549 [3])?
Its Activity is “Dose-dependent effect”.

What about the Activity (A549 [4]) of the same compound?
The Activity was “Dose-dependent effect”.

What about the Activity (A549 [5]) of the same compound?
Its Activity is “Dose-dependent effect”.

And the Activity (A549 [6])?
The Activity was 2.97%.

What about the Activity (A549 [7]) of the same compound?
Its Activity is “Tde”.

What about the Activity (A549 [8]) of the same compound?
The Activity was 0.732%.

What about the Activity (A549 [9]) of the same compound?
Its Activity is “Dose-dependent effect”.

What about the inhibition (A549 [10]) of the same compound?
Its inhibition is “Dose-dependent effect”.

What about the inhibition (A549 [11]) of the same compound?
The inhibition was “Dose-dependent effect”.

And the inhibition (A549 [12])?
The inhibition was “Dose-dependent effect”.

What about the Activity (A549 [13]) of the same compound?
Its Activity is “Dose-dependent effect”.

And the Activity (A549 [14])?
Its Activity is “Tde”.

And the Activity (A549 [15])?
The Activity was 6.53%.

And the Activity (A549 [16])?
Its Activity is “Dose-dependent effect”.

What about the Activity (A549 [17]) of the same compound?
Its Activity is 13.7%.

What about the viability at 5 µM (A549 [18]) of the same compound?
The viability at 5 µM was 85%.

And the viability at 25 µM (A549 [19])?
Its viability at 25 µM is 73.5%.

And the Activity (A549 [20])?
Its Activity is “Tde”.

And the inhibition (A549 [21])?
Its inhibition is “Tde”.

And the “fold change (FC)” value (A549 [22])?
Its value is 5.24.

And the Activity (A549 [23])?
The Activity was “Dose-dependent effect”.

What about the inhibition (A549 [24]) of the same compound?
Its inhibition is “Dose-dependent effect”.

What about the inhibition (A549 [25]) of the same compound?
Its inhibition is “Tde”.

What about the inhibition (A549 [26]) of the same compound?
Its inhibition is “Dose-dependent effect”.

And the inhibition (A549 [27])?
Its inhibition is “Tde”.

What about the Activity (A549 [28]) of the same compound?
The Activity was 6.73%.
